In ChEMBL document CHEMBL4715690 (Bioorg Med Chem, 2016):
pIC50: −log10 of the molar value. Values belong to the compound of their own block, whether it stands above or below them. Activity calls are given as the source filed them. No cut-off for these calls is given here.

Tests used:
A549 = test: Cytotoxicity against human A549 cells assessed as reduction in cell viability incubated for 72 hrs by MTT assay; type: functional, cell-based; details: A549, 72 h
Bel-7402 = test: Cytotoxicity against human Bel-7402 cells assessed as reduction in cell viability incubated for 72 hrs by MTT assay; type: functional, cell-based; details: Bel-7402, 72 h
MOLT-4 = test: Cytotoxicity against human MOLT-4 cells assessed as reduction in cell viability incubated for 72 hrs by MTT assay; type: functional, cell-based; details: MOLT-4, 72 h
HL-60 = test: Cytotoxicity against human HL-60 cells assessed as reduction in cell viability incubated for 72 hrs by MTT assay; type: functional, cell-based; details: HL-60, 72 h
[1] = Cytotoxicity against human MCF-10A cells assessed as cell viability at 5 uM incubated for 72 hrs by MTT assay; type: cell-based; details: read-out: Activity
T47D = test: Antiproliferative activity against human T47D cells assessed as reduction in cell viability incubated for 72 hrs by MTT assay; type: functional, cell-based
Procedure, shortened: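 Cells plated at 1×10⁴/well in RPMI-1640 with 10% FBS and left to adhere overnight. They were then fed serum-free RPMI-1640 containing 40 ng/mL HGF and at least four compound concentrations, 6 wells/group, for 72 h, with medium renewed every other day. MTT 1 mg/mL for 4 h, formazan dissolved in DMSO, A570. Cell number came from a standard curve; IC50 from nonlinear regression of log concentration vs % survival relative to DMSO.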

[2] = Cytotoxicity against human MCF-10A cells assessed as cell viability at 30 uM incubated for 72 hrs by MTT assay; type: cell-based; details: read-out: Activity
[3] = biological target: T1, Hepatocyte growth factor receptor (Homo sapiens, UniProt P08581); test: Inhibition of recombinant human His-tagged c-MET expressed in baculovirus expression system assessed as reduction in c-MET phosphorylation at 10 uM using Tyr6 as substrate incubated for 1 hr by Z'-lyte assay relative to control
Procedure, shortened: (§1)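 Cell-free Z′-LYTE Tyr6 assay with recombinant human wild-type or M1250T mutant c-Met kinase at 2500 ng/mL, plus 200 μM ATP, 4 μM Tyr6 peptide and inhibitor. Reaction ran 1 h at room temperature, followed by protease development for 1 h. Readout was the 445/520 nm emission ratio. IC50 from nonlinear regression of log concentration vs % phosphorylation; n=3/dose.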

MDA-MB-231 [4] = test: cells; details: Homo sapiens, MDA-MB-231, 24 h
MDA-MB-231 [5] = test: Antiinvasive activity against human MDA-MB-231 cells assessed as reduction in HGF-mediate cell invasion at 8 uM incubated for 24 hrs by fluorescence based assay relative to control; type: functional; parameters: scale not given: the % may be the effect or the level left
Procedure, shortened: (§2)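 Cells starved 16 h in serum-free RPMI-1640, then 25,000 cells placed in rehydrated basement-membrane inserts. The bottom wells held 5% serum medium with test compound or DMSO vehicle, and invasion was induced with 40 ng/mL HGF. After 24 h at 37 °C, invaded cells were stained with calcein AM and read at ex 485/em 520 nm. Cell number came from a standard curve; triplicates.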

SK-BR-3 = test: Antiproliferative activity against human SK-BR-3 cells expressing c-MET assessed as reduction in cell viability incubated for 72 hrs by MTT assay; type: functional, cell-based; details: SK-BR-3, 72 h
Procedure, shortened: (§3)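 Cells plated at 1×10⁴/well (6 wells/group) in RPMI-1640 with 10% FBS and left to adhere overnight. They were then switched to serum-free RPMI-1640 with 40 ng/mL HGF as mitogen plus at least four compound concentrations, or DMSO vehicle (final ≤0.1%), for 72 h, refed every other day. MTT (1 mg/mL) was added for 4 h, formazan dissolved in DMSO, and A570 read. Cell number came from a standard curve, survival was expressed versus DMSO, and IC50 was fitted by nonlinear regression.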

[6] = Cytotoxicity against human MCF-10A cells assessed as cell viability at 20 uM incubated for 72 hrs by MTT assay; type: cell-based; details: read-out: Activity
MDA-MB-231 [7] = test: Cytotoxicity against human MDA-MB-231 cells assessed as reduction in cell viability at 25 uM incubated for 24 hrs by LDH assay relative to control; type: functional
Procedure, shortened: (§4)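 MDA-MB-231 cells seeded at 3×10⁴/well and allowed to attach, then treated in triplicate in 5% serum medium for 24 h at 37 °C. Triton X-100 gave maximum release, and […]. Supernatant was reacted with NAD⁺, lactate, INT and diaphorase for 30 min at room temperature, then read at A490. % cytotoxicity was computed relative to spontaneous and maximum release.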

MDA-MB-468 = test: Antiproliferative activity against human MDA-MB-468 cells expressing c-MET assessed as reduction in cell viability incubated for 72 hrs by MTT assay; type: functional, cell-based; details: MDA-MB-468, 72 h; procedure, shortened: as §3
[8] = biological target: Hepatocyte growth factor receptor (Homo sapiens, UniProt P08581, M1250T); test: Inhibition of recombinant human His-tagged c-MET M1250T mutant expressed in baculovirus expression system assessed as reduction in c-MET phosphorylation using Tyr6 as substrate incubated for 1 hr by Z'-lyte assay
[9] = biological target: T1, Hepatocyte growth factor receptor; test: Inhibition of c-MET in human MDA-MB-231 cells assessed as reduction in c-MET phosphorylation level at 15 to 30 uM incubated for 48 hrs by Western blot analysis; type: cell-based; details: dose 15-30 µM
Procedure, shortened: (§5)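 MDA-MB-231 cells seeded at 1×10⁶ per 100 mm dish and left overnight. Cells were treated with compound or DMSO in serum-free medium containing HGF 50 ng/mL for 48 h. RIPA lysates (30 μg protein) were run on SDS-PAGE and transferred to PVDF. Membranes were blocked in 5% BSA/TBST and probed overnight at 4 °C with primary antibodies, then HRP secondary; chemiluminescent detection.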

[10] = biological target: T1, Hepatocyte growth factor receptor; test: Inhibition of recombinant human His-tagged c-MET expressed in baculovirus expression system assessed as reduction in c-MET phosphorylation at 5 uM using Tyr6 as substrate incubated for 1 hr by Z'-lyte assay relative to control; procedure, shortened: as §1
[11] = Cytotoxicity against human MCF-10A cells assessed as cell viability at 10 uM incubated for 72 hrs by MTT assay; type: cell-based; details: read-out: Activity
MDA-MB-231 [12] = test: Antiinvasive activity against human MDA-MB-231 cells assessed as reduction in HGF-mediate cell invasion at 4 uM incubated for 24 hrs by fluorescence based assay relative to control; type: functional; parameters: scale not given: the % may be the effect or the level left; procedure, shortened: as §2
MDA-MB-231 [13] = test: Reduction of c-MET expression level in human MDA-MB-231 cells at 15 to 30 uM incubated for 48 hrs by Western blot analysis; type: functional, cell-based; details: dose 15-30 µM; procedure, shortened: as §5
MDA-MB-231 [14] = test: Antiinvasive activity against human MDA-MB-231 cells assessed as reduction in HGF-induced cell invasion incubated for 24 hrs by fluorescence based assay; type: functional; procedure, shortened: as §2
[15] = Toxicity in athymic nude-Foxn1nu/Fox1+ mouse assessed as effect on body weight at 10 mg/kg, ip dosed 3 times per week for 3 weeks treatment started 14 days of post inoculation; type: organism-based; details: in vivo, 504 h
Procedure, shortened: (§6)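 Female athymic nude mice, 4–5 weeks old, received 1×10⁶ MDA-MB-231/GFP cells into the second mammary fat pad (orthotopic), n = 5/group. Dosing was 10 mg/kg i.p. 3×/week or DMSO/saline vehicle, starting on day 14 after inoculation. Tumor volume was taken as L/2 × W², with body weight and clinical signs monitored. Mice were killed on day 33 and tumors excised and weighed.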

[16] = biological target: T1, Hepatocyte growth factor receptor; test: Inhibition of recombinant human His-tagged c-MET expressed in baculovirus expression system assessed as reduction in c-MET phosphorylation using Tyr6 as substrate incubated for 1 hr by Z'-lyte assay; procedure, shortened: as §1
MCF7 = test: Antiproliferative activity against human MCF7 cells expressing c-MET assessed as reduction in cell viability incubated for 72 hrs by MTT assay; type: functional, cell-based; details: MCF7, 72 h; procedure, shortened: as §3
BT-474 = test: Antiproliferative activity against human BT-474 cells expressing c-MET assessed as reduction in cell viability incubated for 72 hrs by MTT assay; type: functional, cell-based; details: BT-474, 72 h; procedure, shortened: as §3
[17] = Antiproliferative activity against human MCF7-DOX cells expressing c-MET assessed as reduction in cell viability incubated for 72 hrs by MTT assay; type: functional, cell-based
Procedure, shortened: (§7)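 MTT proliferation. Cells in exponential growth were seeded at 1×10⁴/well (6 wells/group) in RPMI-1640 with 10% FBS and left to adhere overnight. They were then switched to serum-free RPMI-1640 with 40 ng/mL HGF as mitogen plus test doses (at least four concentrations) or DMSO vehicle (≤0.1% final), refreshed every other day. After 72 h, 1 mg/mL MTT was added for 4 h, DMSO solubilized, A570 read. Cell number came from a standard curve, and IC50 was fitted by nonlinear regression of log concentration versus % survival.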

MDA-MB-231 [18] = test: Antiproliferative activity against human MDA-MB-231 cells expressing c-MET assessed as reduction in cell viability incubated for 72 hrs by MTT assay; type: functional, cell-based; details: MDA-MB-231, 72 h; procedure, shortened: as §7
MDA-MB-231 [19] = test: Cytotoxicity against human MDA-MB-231 cells assessed as reduction in cell viability at 50 uM incubated for 24 hrs by LDH assay relative to control; type: functional; procedure, shortened: as §4
MDA-MB-231 [20] = test: Antitumor activity against GFP-tagged human MDA-MB-231 cells xenografted in athymic nude-Foxn1nu/Fox1+ mouse assessed as the reduction in tumor growth at 10 mg/kg, ip dosed 3 times per week for 3 weeks treatment started 14 days of post inoculation; type: functional; details: MDA-MB-231, ip, 504 h, read-out: TGI; procedure, shortened: as §6
MDA-MB-231 [21] = test: Antiinvasive activity against human MDA-MB-231 cells assessed as reduction in HGF-mediate cell invasion at 15 uM incubated for 24 hrs by fluorescence based assay relative to control; type: functional; parameters: scale not given: the % may be the effect or the level left; procedure, shortened: as §2
MDA-MB-231 [22] = test: Antiinvasive activity against human MDA-MB-231 cells assessed as reduction in HGF-mediate cell invasion at 30 uM incubated for 24 hrs by fluorescence based assay relative to control; type: functional; parameters: scale not given: the % may be the effect or the level left; procedure, shortened: as §2

T1 sequence (P08581 whole entry): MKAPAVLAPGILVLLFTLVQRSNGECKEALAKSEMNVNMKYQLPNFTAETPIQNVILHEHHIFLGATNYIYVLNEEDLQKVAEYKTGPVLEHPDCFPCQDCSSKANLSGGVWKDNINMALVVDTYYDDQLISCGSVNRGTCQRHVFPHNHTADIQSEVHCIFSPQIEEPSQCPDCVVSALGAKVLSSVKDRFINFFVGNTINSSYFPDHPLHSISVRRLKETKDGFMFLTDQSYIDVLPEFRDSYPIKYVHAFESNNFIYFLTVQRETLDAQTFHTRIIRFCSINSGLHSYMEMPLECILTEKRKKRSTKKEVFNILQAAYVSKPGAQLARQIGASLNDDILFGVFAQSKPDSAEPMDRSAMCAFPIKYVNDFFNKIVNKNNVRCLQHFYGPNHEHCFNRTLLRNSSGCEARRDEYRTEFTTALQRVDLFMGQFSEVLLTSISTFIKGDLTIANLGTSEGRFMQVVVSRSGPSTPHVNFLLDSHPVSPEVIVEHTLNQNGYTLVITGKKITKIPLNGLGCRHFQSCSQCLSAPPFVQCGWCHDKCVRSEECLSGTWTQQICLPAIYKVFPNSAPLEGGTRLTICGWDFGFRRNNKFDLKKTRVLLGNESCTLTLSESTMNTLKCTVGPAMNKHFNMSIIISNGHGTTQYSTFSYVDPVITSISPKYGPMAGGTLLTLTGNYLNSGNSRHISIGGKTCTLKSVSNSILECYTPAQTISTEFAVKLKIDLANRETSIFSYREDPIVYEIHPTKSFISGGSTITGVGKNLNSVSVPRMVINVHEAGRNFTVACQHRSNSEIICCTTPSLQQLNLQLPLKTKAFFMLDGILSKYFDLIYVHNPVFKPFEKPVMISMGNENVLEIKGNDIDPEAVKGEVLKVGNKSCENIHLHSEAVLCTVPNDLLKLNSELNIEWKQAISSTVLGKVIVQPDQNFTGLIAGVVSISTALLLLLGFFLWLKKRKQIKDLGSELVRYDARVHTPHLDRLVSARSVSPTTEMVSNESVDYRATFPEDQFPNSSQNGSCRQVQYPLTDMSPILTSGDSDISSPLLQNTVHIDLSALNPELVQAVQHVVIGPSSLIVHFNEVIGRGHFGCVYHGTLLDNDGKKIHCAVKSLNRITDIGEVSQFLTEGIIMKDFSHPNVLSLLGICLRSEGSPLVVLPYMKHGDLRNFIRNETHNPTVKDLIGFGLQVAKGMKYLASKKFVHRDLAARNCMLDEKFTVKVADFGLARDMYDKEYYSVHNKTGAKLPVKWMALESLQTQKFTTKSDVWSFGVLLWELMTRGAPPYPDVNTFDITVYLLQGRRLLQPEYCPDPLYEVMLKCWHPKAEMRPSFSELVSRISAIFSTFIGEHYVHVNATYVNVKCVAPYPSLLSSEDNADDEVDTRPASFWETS
Sequence of Hepatocyte growth factor receptor (Homo sapiens, UniProt P08581, M1250T) (P08581 whole entry M1250T): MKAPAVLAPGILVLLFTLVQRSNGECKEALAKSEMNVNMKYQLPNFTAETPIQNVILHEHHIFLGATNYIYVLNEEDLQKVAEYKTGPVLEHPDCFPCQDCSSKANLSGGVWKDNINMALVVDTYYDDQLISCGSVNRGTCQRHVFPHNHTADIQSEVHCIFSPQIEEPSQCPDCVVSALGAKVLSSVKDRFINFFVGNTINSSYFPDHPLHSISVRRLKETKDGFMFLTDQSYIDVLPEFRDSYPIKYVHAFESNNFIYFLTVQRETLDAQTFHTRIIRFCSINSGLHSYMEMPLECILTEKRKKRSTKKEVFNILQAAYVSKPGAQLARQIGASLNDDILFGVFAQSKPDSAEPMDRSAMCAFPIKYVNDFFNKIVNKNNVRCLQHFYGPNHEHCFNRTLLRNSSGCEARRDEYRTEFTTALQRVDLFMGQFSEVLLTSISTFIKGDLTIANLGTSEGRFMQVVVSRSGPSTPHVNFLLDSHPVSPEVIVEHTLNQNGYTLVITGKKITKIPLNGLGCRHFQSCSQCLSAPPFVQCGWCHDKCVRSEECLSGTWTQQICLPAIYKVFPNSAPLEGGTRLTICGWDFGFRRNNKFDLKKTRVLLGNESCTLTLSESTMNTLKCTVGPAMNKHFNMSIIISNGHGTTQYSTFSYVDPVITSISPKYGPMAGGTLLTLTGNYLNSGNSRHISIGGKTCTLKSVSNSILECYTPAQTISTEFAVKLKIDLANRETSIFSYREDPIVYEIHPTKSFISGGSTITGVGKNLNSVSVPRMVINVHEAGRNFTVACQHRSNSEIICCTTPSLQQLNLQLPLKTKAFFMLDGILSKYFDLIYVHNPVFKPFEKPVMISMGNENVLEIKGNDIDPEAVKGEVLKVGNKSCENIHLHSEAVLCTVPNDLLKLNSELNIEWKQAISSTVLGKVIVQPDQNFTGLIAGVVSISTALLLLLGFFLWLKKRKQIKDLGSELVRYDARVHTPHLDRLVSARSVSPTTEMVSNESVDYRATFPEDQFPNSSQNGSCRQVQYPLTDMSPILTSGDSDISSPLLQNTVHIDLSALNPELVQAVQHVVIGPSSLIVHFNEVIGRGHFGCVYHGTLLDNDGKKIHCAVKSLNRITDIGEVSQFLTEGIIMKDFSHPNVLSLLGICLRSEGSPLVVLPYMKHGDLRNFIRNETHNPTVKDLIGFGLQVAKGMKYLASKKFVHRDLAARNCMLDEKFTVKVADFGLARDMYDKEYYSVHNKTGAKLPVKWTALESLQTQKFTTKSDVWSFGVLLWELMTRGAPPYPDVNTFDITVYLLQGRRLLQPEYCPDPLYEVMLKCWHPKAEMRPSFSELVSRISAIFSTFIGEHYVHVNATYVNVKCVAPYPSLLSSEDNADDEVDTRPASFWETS

SMILES: C=CC(C)(C)[C@@]12C=C(O)C(=O)N3/C(=C/c4cn([C@H]5C[C@@]6(O)O[C@@H]7C[C@@]6(C)[C@]6(C[C@]8(C)CCC(C)(C)[C@@H]8[C@@H]76)[C@@H]5C)cn4)C(=O)N[C@]31N(OC)c1ccccc12
pIC50 (A549): 5.74
pIC50 (Bel-7402): 5.74
pIC50 (MOLT-4): 5.74
pIC50 (HL-60): 5.74

SMILES: C=CC(C)(C)[C@@]12C=C(O)C(=O)N3/C(=C/c4cnc[nH]4)C(=O)N[C@]31N(OC)c1ccccc12
pIC50 (A549): 4.70
viability at 72 h, 5 µM [1]: 100%
pIC50 (T47D): < 4.40
viability at 72 h, 30 µM [2]: 48.9%
inhibition [3]: 88%
pIC50 (MDA-MB-231 [4]): 5.74
Activity (MDA-MB-231 [5]): 57.5%
pIC50 (SK-BR-3): 5.55
viability at 72 h, 20 µM [6]: 74.4%
inhibition at 25 µM (MDA-MB-231 [7]): 2.5%
pIC50 (MDA-MB-468): 5.05
pIC50 [8]: 5.68
inhibition [9]: Active
inhibition [10]: 56.3%
viability at 72 h, 10 µM [11]: 98.8%
Activity (MDA-MB-231 [12]): 30.7%
inhibition (MDA-MB-231 [13]): inactive
Activity (MDA-MB-231 [14]): Dose-dependent effect
Activity [15]: Non-Toxic
pIC50 [16]: 5.38
inhibition [16]: Dose-dependent effect
pIC50 (MCF7): 5.72
pIC50 (HL-60): 5.13
pIC50 (BT-474): 5.57
pIC50 [17]: 5.49
pIC50 (MDA-MB-231 [18]): 5.17
inhibition at 50 µM (MDA-MB-231 [19]): 9.4%
inhibition in vivo at 10 mg/kg (MDA-MB-231 [20]): 65%

SMILES: C=CC(C)(C)[C@@]12C[C@H]3C(=O)N/C(=C/c4c[nH]cn4)C(=O)N3[C@@H]1Nc1ccccc12 [ROQUEFORTINE C]
inhibition [3]: 59.7%
Activity (MDA-MB-231 [21]): 47.6%
pIC50 (SK-BR-3): 4.63
viability at 72 h, 20 µM [6]: 98.4%
pIC50 (MDA-MB-468): 4.54
inhibition [10]: 39.7%
pIC50 (MCF7): 4.66
pIC50 (BT-474): 4.53
pIC50 [17]: 4.61
pIC50 (MDA-MB-231 [18]): 4.63
Activity (MDA-MB-231 [22]): 79.3%

inhibition [3]: 10.2%
pIC50 (SK-BR-3): 4.40
pIC50 (MDA-MB-468): 4.40
inhibition [10]: 0%
pIC50 (MCF7): 4.40
pIC50 (BT-474): 4.40
pIC50 (MDA-MB-231 [18]): 4.50
SMILES: O=C1N[C@@H](Cc2c[nH]c3ccccc23)C(=O)N/C1=C/c1cnc[nH]1
Activity (MDA-MB-231 [21]): 46.1%
pIC50 [17]: 4.62
Activity (MDA-MB-231 [22]): 83%
